Screening results deposited in PubChem BioAssay by The Scripps Research Institute Molecular Screening Center.
GalR3 antag: GalR3 antagonists in HEK293 cells, primary screen, cell-based, fluorescence readout; inhibition, % at 3 µM; 0.44% of 360,000 active; AID 651719, 2012; HEK293 GalR3-CNG cAMP membrane potential fluorescence; galR3 body fused to GalR1 C-terminus;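 active = inhibition above the screen-wide average plus 3 SD, cut at about 13% in these data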;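 note: forskolin and galanin both at EC90 stimulate the cells; cAMP rise reported by CNG channel membrane potential dye signal; 0% = forskolin plus galanin with DMSO and 100% = forskolin alone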
Target sequence (O60755 1-299 limits assumed): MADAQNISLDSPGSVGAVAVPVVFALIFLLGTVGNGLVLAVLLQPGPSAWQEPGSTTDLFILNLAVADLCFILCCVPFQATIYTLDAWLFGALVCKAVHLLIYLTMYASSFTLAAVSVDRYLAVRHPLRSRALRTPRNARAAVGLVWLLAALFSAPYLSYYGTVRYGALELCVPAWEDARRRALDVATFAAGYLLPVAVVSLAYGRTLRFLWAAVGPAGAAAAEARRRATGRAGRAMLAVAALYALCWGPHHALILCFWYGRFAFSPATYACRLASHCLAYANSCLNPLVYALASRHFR
OX1R antag-1: antagonists of human orexin 1 receptor (OX1R); OX1R-expressing cells, FRET antagonist read-out; inhibition, % at 6.6 µM; Orexin/Hypocretin receptor type 1 (Homo sapiens), O43613; AID 485270, 2010; 1.8% of 330,000 active; in the data active = inhibition mostly above about 38%, no sharp cut-off; inactive = mostly below about 40%;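 note: 0% = agonist challenge alone and 100% = reference antagonist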
OX1R antag-2: OX1R (HCRTR1) antagonists, primary screen, fluorescence, CHO/OX1R cells, Fluo-8 calcium, orexin A. Orexin/Hypocretin receptor type 1 (Homo sapiens), O43613. Fluo-8 calcium fluorescence. inhibition, % at 5 µM. 0.43% of 330,000 active. AID 434989, 2010;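 active = inhibition above its plate's threshold, mean inhibition of all tested compounds on the plate plus 3 SD, cut at about 37% in these data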;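 note: 0% = orexin A challenge wells and 100% = SB-334867-A antagonist wells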
GPR7 antagonist: GPR7 receptor antagonists, primary screen, cell-based, fluorescence, single concentration; GPR7-expressing cells, fluorescence antagonist assay; inhibition, % at 4.4 µM; 1.1% of 290,000 active; in the data active = inhibition above about 16%, passing the limit was not always enough;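 note: cells stimulated with the agonist NPW; 0% = agonist with vehicle and 100% = vehicle without agonist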
Target sequence (P48145 whole entry, looked up): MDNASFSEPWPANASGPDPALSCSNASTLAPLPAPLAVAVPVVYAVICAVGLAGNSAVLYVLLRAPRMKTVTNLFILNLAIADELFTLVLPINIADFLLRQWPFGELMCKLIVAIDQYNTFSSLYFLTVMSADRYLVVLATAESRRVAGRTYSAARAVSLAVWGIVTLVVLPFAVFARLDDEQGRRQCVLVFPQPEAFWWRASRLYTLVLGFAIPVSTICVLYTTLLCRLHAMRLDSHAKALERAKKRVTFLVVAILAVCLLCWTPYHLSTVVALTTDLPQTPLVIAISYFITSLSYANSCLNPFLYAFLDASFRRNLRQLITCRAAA
CHO parental Ca: ATP-evoked calcium signal inhibitors, parental CHO, primary screen, counter-screen for OX1R antagonist project, cell-based, fluorescence, Fluo-8 calcium dye; parental CHO-K1, ATP-induced calcium, Fluo-8 fluorescence; 0.63% of 330,000 active; inhibition, % at 5.6 µM;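 active = inhibition above that plate's mean sample inhibition plus 3 SD, cut at about 26% in these data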;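 note: 0% = ATP-challenged DMSO wells and 100% = DMSO wells without ATP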
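material = parental CHO cells | also added = ATP as calcium-mobilizing challenge | dosing = single point at 5.6 µM | detection = intracellular calcium via Fluo-8 no-wash fluorescent dye | read-out = % inhibition | benchmarks = low control ATP plus DMSO, high control DMSO only | repeats = one well per compound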
GalR3 antag conf: GalR3 antagonist hit confirmation, cell-based, fluorescence, triplicate | shares compounds with GalR3 antag | HEK293 GalR3 CNG cAMP biosensor, membrane potential fluorescence; galR3 fused to GalR1 carboxy tail; challenged with forskolin and galanin at EC90 | inhibition, % at 3 µM | 59% of 1,600 active | AID 652245, 2013;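 active = inhibition above the primary screen's cutoff, the mean inhibition of all screened compounds plus 3 SD, cut at about 13% in these data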;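 note: 0% = forskolin plus galanin and 100% = forskolin alone with DMSO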
HEK-CNG parental: nonspecific cAMP agonists in parental HEK-CNG cells, counter-screen for GalR3 antagonist project, cell-based, fluorescence, high throughput; shares compounds with GalR3 antag; HEK293-CNG parental cells, cAMP membrane potential fluorescence; normalised: DMSO wells 0%, forskolin wells 100%; activation, % at 3 µM; 10% of 1,600 active; in the data active = activation above about 1.3%
* marks the source's active call; other numbers are inactive results; . = not tested or not shown. Rows were chosen to be rich in hits. Some 3.1% of all compounds tested hit in one or more screens of this group.

SMILES	GalR3 antag	OX1R antag-1	OX1R antag-2	GPR7 antagonist	CHO parental Ca	GalR3 antag conf	HEK-CNG parental
COc1ccc(-c2c(-c3ccccc3OC)oc3ccccc23)cc1F	.	3	-16	.	-24	2	-1
CCCCNC(=O)N(CC)c1c(N)n(Cc2ccccc2)c(=O)[nH]c1=O	13*	21	-13	-16	-3	3	0
CN(C)c1ccc(CC(=O)N2CCCC(c3cc(C(=O)Nc4ccc(C(C)(C)C)cc4)no3)C2)cc1 (configuration not stated)	49*	.	.	.	.	109*	-1
Cc1ccc([N+](=O)[O-])cc1S(=O)(=O)N1CCCC1	.	33	-15	-6	-3	0	0
C[C@@H]1CN([C@H](C)CO)C(=O)CCCn2cc(nn2)CO[C@H]1CN(C)S(=O)(=O)c1cn(C)cn1	-5	.	.	.	.	.	.
COC(=O)c1cc(NS(=O)(=O)c2ccc(N3CCC(C)CC3)c([N+](=O)[O-])c2)cc(C(=O)OC)c1	-6	-17	-27	-1	-33	.	.
COc1cc(CCC(=O)OCC(=O)Nc2ccc(C(N)=O)cc2)cc(OC)c1OC	.	14	4	-7	-7	9	0
CN(C)c1ncnc2c1ncn2C1OC(CO)C(O)C1O (configuration not stated)	0	14	-5	-7	-4	.	.
CCC(C)(C)c1ccc(OCCCC[n+]2cccc(C)c2C)c(C(C)(C)CC)c1	15*	9	52*	22*	40*	67*	1.3*
O=C1[C@H](Cc2ccccc2)NCCCC[C@@H](c2ccc(Cl)cc2)N1Cc1ccccc1	.	.	.	.	.	1	2.3*
OC(c1ccccc1)c1ncc(-c2ccccc2Cl)[nH]1 (configuration not stated)	-6	.	.	.	.	.	.
O=C(NCc1ccc(F)cc1)C1CCCN1S(=O)(=O)c1ccccc1C(F)(F)F (configuration not stated)	-2	22	6	.	-11	.	.
CN(Cc1cccs1)C(=O)C1CC(=O)N(Cc2ccccc2)C1 (configuration not stated)	-5	14	-20	.	-2	.	.
COc1cccc(NC(=O)C2(C)CCN2C(=O)Cc2cccc3ccccc23)c1 (configuration not stated)	-1	.	.	.	.	.	.
O=C1NC[C@@H](Cc2cccc3ccccc23)N(CCc2cccc(F)c2)C1=O	-8	.	.	.	.	.	.
Cc1oc(-c2ccccc2)cc1C(=O)Nc1ccccc1	-6	18	-22	-1	-27	.	.
O=C(CCNS(=O)(=O)c1cccc2nsnc12)NC1CCCc2ccccc21 (configuration not stated)	-2	58	-28	-7	-25	.	.
CCOC(=O)[C@@H]1CSCCS(=O)(=O)N1Cc1ccccc1Br	-6	.	.	.	.	.	.
C=CC[C@@H](Cc1ccc(F)cc1)C(=O)OC[C@H]1CCCN1C(=O)[C@H](CC=C)CC(=O)NCCO	14*	6	-12	.	-11	4	0
Cc1cc(C(=O)Nc2cccc(/C=C/C(=O)O)c2)c(C)o1	46*	6	7	-3	-1	88*	0
CC(C)CN1C(=O)c2ccc(C(=O)NCc3ccccn3)cc2C1=O	-3	34	-20	-5	-4	.	.
CCCc1cc(=O)[nH]c(SCC(=O)c2c(C)[nH]c3ccccc23)n1	17*	13	-6	-7	-15	4	1.7*
O=C(N/N=C\c1c(O)ccc2ccccc12)c1ccc(O)cc1	-4	9	-22	-11	-17	.	.
COc1ccc(-c2cc(C(=O)NCc3ccccc3)no2)cc1OC	-6	19	-14	-7	-26	.	.
CN(Cc1nccn1C)C(=O)CC1C(=O)NCCN1Cc1cccc(Oc2ccccc2)c1 (configuration not stated)	-3	8	-31	-24	-16	.	.
SMILES	GalR3 antag	OX1R antag-1	OX1R antag-2	GPR7 antagonist	CHO parental Ca	GalR3 antag conf	HEK-CNG parental
C/C(O)=c1/c(=O)nc2cccc3c2=c1c1ccccc1c3=O	19*	.	.	-2	.	14*	0
COc1cccc(C2N(c3ccccc3)CCN2c2ccccc2)c1OC	14*	18	-1	-10	-17	9	0
CCCN(CC(=O)Nc1c(C)cccc1CC)C(=O)SCC	-6	12	1	17	-16	.	.
O=C(NC(c1cccnc1)C(F)(F)F)c1cc(COc2ccc3c(c2)CCCC3)on1 (configuration not stated)	15*	10	19	9	42*	12	0
COc1ccc(NC(=O)Cc2ccccc2)cn1	-5	4	-4	-4	-4	.	.
O=C(CSCC(=O)Nc1ccc2ccccc2c1)NCc1ccccc1	-3	17	-18	-8	-7	.	.
COc1ccc(N2C(=O)CC(NCc3ccc(F)cc3)C2=O)cc1 (configuration not stated)	15*	7	-20	-12	-3	14*	0
O=C(COC(=O)/C=C/c1ccco1)NCc1ccco1	15*	7	4	4	-9	-1	0
CCOC(=O)Nc1cccc(NC(=O)c2ccccc2F)c1	19*	32	-10	-1	0	-3	0
Cc1cc(=S)c2cccc(C)c2[nH]1	21*	9	-15	-6	4	30*	0
O=C(O)c1cc(-c2ccccc2)nc2nc(N3CCCCC3)sc12	13*	6	2	-3	2	0	0
CC1CC(C)CN(C(=O)CSc2nnc(N)s2)C1 (configuration not stated)	1	9	-52	3	-18	.	.
CC(C)=C1Cc2ccccc2C1=O	13*	4	-15	-6	-2	0	0
CC(CN1CCN(C/C=C/c2ccccc2)CC1)c1ccccc1 (configuration not stated)	-7	-7	-17	6	-13	.	.
O=C(NNC(=O)c1ccccc1O)c1ccc(Cl)c(S(=O)(=O)N2CCc3ccccc32)c1	29*	62*	40*	.	57*	60*	-2
